# Experimental data from ChEMBL document CHEMBL1139484, “Design, synthesis, and binding studies of new potent ligands of cannabinoid receptors” (J Med Chem, 2005).
# How the values were obtained:
# Cannabinoid receptor 1 = Cannabinoid receptor 1 (Homo sapiens, UniProt P21554); test: Displacement of [3H]CP-55940 from human CB1 receptor expressed in COS cells; type: cell-based
# [1] = target: T1, Fatty-acid amide hydrolase 1 (Rattus norvegicus, UniProt P97612); test: Inhibition of rat brain FAAH assessed as [14C]anandamide hydrolysis
# T1 sequence (P97612 whole entry): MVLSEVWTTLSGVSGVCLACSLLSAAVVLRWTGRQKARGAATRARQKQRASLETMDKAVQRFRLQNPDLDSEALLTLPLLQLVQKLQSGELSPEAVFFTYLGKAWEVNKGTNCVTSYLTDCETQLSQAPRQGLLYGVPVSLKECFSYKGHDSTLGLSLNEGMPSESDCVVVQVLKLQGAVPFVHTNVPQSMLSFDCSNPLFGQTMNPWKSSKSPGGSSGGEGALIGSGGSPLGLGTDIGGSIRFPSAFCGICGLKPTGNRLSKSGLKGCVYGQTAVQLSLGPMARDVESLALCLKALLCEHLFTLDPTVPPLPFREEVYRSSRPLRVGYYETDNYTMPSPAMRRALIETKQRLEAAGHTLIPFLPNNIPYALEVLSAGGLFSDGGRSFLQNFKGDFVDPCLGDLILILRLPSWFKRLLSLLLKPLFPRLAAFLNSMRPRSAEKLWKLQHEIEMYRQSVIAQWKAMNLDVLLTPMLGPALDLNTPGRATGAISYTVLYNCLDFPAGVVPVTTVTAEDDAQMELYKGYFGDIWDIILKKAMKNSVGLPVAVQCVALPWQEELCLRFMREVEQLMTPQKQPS
# Outline: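 Rat brain membranes incubated with [14C]anandamide (6 µM) and increasing compound concentrations in 50 mM Tris-HCl pH 9, 30 min, 37 °C. Mixture extracted with 2 volumes CHCl3/CH3OH (2:1); [14C]ethanolamine in aqueous phase counted by scintillation. IC50 reported; mean of 3 experiments.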
# [2] = Inhibition of anandamide membrane transporter in RBL-2H3 cells assessed as [14C]anandamide uptake; type: cell-based, Rattus norvegicus
# Outline: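 RBL-2H3 cells incubated with [14C]anandamide (4 µM) for 5 min at 37 °C, with or without varying inhibitor concentrations. Medium extracted with CHCl3/CH3OH (2:1); residual radioactivity taken as measure of uptake. IC50 from fit; mean of 3 experiments.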
# Cannabinoid receptor 2 = Cannabinoid receptor 2 (Homo sapiens, UniProt P34972); test: Displacement of [3H]CP-55940 from human CB2 receptor expressed in COS cells; type: cell-based
# [3] = target: Cannabinoid receptor (Homo sapiens) (UniProt P34972+P21554); test: Selectivity for human CB2 receptor over human CB1 receptor; type: protein assay
# Outline: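 Ratio of Ki values from [3H]CP-55,940 (0.5 nM) displacement on P2 membranes of COS cells transfected with human CB1 or CB2; Ki from IC50 by Cheng-Prusoff, mean of 3 experiments.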
# Cannabinoid receptor 1, sequence (P21554 whole entry): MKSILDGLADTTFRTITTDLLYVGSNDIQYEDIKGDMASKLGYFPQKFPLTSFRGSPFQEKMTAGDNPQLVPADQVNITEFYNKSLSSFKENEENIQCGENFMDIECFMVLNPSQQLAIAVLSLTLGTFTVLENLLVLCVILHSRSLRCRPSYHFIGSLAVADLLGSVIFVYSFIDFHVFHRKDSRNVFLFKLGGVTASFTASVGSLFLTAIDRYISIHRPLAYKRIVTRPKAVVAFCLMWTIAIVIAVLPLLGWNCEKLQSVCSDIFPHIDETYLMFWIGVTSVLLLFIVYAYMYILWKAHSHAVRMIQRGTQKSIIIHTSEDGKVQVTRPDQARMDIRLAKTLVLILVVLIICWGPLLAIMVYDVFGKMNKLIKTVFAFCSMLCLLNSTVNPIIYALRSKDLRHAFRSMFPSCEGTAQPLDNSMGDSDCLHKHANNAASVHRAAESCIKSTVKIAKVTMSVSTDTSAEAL
# Cannabinoid receptor 2, sequence (P34972 whole entry): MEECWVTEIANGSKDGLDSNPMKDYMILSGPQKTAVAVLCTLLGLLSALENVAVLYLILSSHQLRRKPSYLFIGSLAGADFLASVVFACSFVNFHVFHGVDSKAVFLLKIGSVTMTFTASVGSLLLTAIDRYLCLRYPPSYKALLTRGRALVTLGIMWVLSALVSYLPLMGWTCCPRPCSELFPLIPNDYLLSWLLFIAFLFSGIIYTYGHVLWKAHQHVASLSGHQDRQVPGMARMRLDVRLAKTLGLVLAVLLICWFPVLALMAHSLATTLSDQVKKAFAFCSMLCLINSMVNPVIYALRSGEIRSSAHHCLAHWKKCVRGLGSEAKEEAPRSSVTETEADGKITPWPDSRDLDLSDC
# Cannabinoid receptor (Homo sapiens), sequence (P21554 whole entry, looked up): as the sequence (P21554 whole entry) above
# Cannabinoid receptor (Homo sapiens), sequence (P34972 whole entry, looked up): as the sequence (P34972 whole entry) above
SMILES,Ki (Cannabinoid receptor 1) [µM],IC50 [2] [µM],other results
O=C(CCCCCCCCCCCCCCCOc1cccc(O)c1)NCCO,> 10,–,–
CCCCCCc1ccc(O)cc1OCCCCCCCCCCC(=O)NC1CC1,–,13,IC50 [1]: > 25 µM
CCCCCCc1ccc(OCCCCCCCCCCC(=O)Nc2ccc(O)cc2)cc1O,–,> 25,Ki (Cannabinoid receptor 2): > 10 µM
O=C(CCCCCCCCCCOc1cccc(O)c1)NCCO,> 10,–,–
CCCCCCc1ccc(OCCCCCCCCCCC(=O)NC2CC2)cc1O,> 10,> 25,Selectivity ratio [3]: 26
CCCCCCc1ccc(OCCCCCCCCCCC(=O)NCCO)cc1O,> 10,–,–
CCCCCCc1ccc(O)cc1OCCCCCCCCCCC(=O)NCCO,–,> 25,–
O=C(CCCCCCCCCCOc1cccc(O)c1)Nc1ccc(O)cc1,–,–,Ki (Cannabinoid receptor 2): > 10 µM
CCCCCc1cc(O)cc(OCCCCCCCCCCCCCCCC(=O)NC2CC2)c1,> 10,–,–
CCCCCc1cc(O)cc(OCCCCCCCCCCCCCCCC(=O)Nc2ccc(O)cc2)c1,> 10,–,–
CCCCCc1cc(O)cc(OCCCCCCCCCCC(=O)NCCO)c1,–,25,–
O=C(CCCCCCCCCCOc1cccc(O)c1)NC1CC1,> 10,–,–
CCCCCCCCCCCCCCCc1cccc(OCCCCCC(=O)Nc2ccc(O)cc2)c1,–,> 25,–
CCCCCCc1ccc(OCCCCCCCCCCCCCCCC(=O)Nc2ccc(O)cc2)cc1O,> 10,–,–
CCCCCCc1ccc(O)cc1OCCCCCC(=O)NCCO,–,–,Ki (Cannabinoid receptor 2): > 10 µM
CCCCCCCCCCCCCCCc1cccc(OCCCCCC(=O)NCCO)c1,–,> 25,–
CCCCCCc1ccc(O)cc1OCCCCCCCCCCC(=O)Nc1ccc(O)cc1,–,> 25,–
O=C(CCCCCCCCCCCCCCCOc1cccc(O)c1)Nc1ccc(O)cc1,–,–,Ki (Cannabinoid receptor 2): 10 µM
CCCCCc1cc(O)cc(OCCCCCCCCCCC(=O)NC2CC2)c1,–,17,–
